Laboratory results from ChEMBL document CHEMBL1921766, “Orally active zwitterionic factor Xa inhibitors with long duration of action” (Bioorg Med Chem Lett, 2011).
Values after ≈ are worked out from the molar mass of the structure shown.

Columns and labels:
[1] = Metabolic stability in human liver microsomes at 1 uM after 20 to 30 mins by LC/MS/MS analysis in presence of NADPH; type: ADME, Microsome; settings: read-out: Stability
In short: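 Metabolic stability read as percent remaining after incubation with human liver microsomes in vitro.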

[2] = Solubility of the compound in Japanese pharmacopoeia second fluid at pH 6.8 at 10 mM after 12 hrs; type: physicochemical
In short: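 Solubility measured in Japanese Pharmacopoeia Second Fluid, pH 6.8.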

[3] = Solubility of the compound in Japanese pharmacopoeia first fluid at pH 1.2 at 10 mM after 12 hrs; type: physicochemical
In short: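 Solubility measured in Japanese Pharmacopoeia First Fluid, pH 1.2.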

[4] = 1-Octanol-phosphate buffered saline distribution coefficient, log D of the compound at pH 7.4 after 30 mins by shake flask method; type: physicochemical
In short: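 Log D measured as the partition between 1-octanol and phosphate buffered saline, pH 7.4.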

[5] = Cmax in monkey serum at 1 mg/kg, po by LC-MS/MS analysis; type: ADME, organism-based, Macaca mulatta; parameters: dose 1 mg/kg, route oral; settings: rhesus monkey
In short: (§1)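 Oral dosing of fasting monkeys (two animals) at 1.0 mg/kg, given as HCl salts. Plasma was sampled at 0.5, 1, 2, 4, 8 and 24 h for ex vivo anti-fXa inhibition (%) and for drug concentration. AUC, Cmax, C24 h and the Cmax/C24 h ratio were taken from the plasma concentrations.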

[6] = AUC in monkey serum at 1 mg/kg, po by LC-MS/MS analysis; type: ADME, organism-based, Macaca mulatta; parameters: dose 1 mg/kg, route oral; settings: rhesus monkey; in short: as §1
[7] = Drug level in monkey serum at 1 mg/kg, po at 24 hrs by LC-MS/MS analysis; type: ADME, organism-based, Macaca mulatta; parameters: dose 1 mg/kg, route oral; settings: rhesus monkey, read-out: Drug uptake; in short: as §1
[8] = Bioavailability in monkey at 1 mg/kg, iv after 24 hrs by LC-MS/MS analysis; type: ADME, organism-based, Macaca mulatta; settings: rhesus monkey, in vivo

SMILES	remaining at 1 µM [1]	solubility at 12 h, 10000 µM [2]	solubility at 12 h, 10000 µM [3]	logD at 0.5 h [4]	Cmax [5]	AUC [6]	concentration at 24 h [7]	bioavailability [8]
CNC(=O)c1ccc(CNC(=O)c2ccc(Cl)s2)c(NC(=O)c2nc3c(s2)CN(C)CC3)c1	85%	2.7 µg/mL (≈ 5.36 µM)	140 µg/mL (≈ 278 µM)	–	–	–	–	–
CCN1CCc2nc(C(=O)Nc3cc(C(=O)O)ccc3CNC(=O)c3ccc(Cl)s3)sc2C1	97%	1000 µg/mL (≈ 1980 µM)	230 µg/mL (≈ 455 µM)	0.14	–	–	–	–
CC(C)N1CCc2nc(C(=O)Nc3cc(C(=O)O)ccc3CCC(=O)Nc3ccc(Br)cc3)sc2C1	88%	520 µg/mL (≈ 910 µM)	65 µg/mL (≈ 114 µM)	1.08	–	–	–	–
CN1CCc2nc(C(=O)Nc3cc(C(=O)O)ccc3CNC(=O)c3ccc(Cl)s3)sc2C1	71%	> 850 µg/mL	55 µg/mL (≈ 112 µM)	-0.29	–	–	–	–
CC(C)N1CCc2nc(C(=O)Nc3cc(C(=O)O)ccc3CNC(=O)c3ccc(Cl)s3)sc2C1.Cl	–	–	–	–	67.1 ng/mL	605 ng·h/mL	7.1 ng/mL	–
CN1CCc2nc(C(=O)Nc3ccc(C(=O)O)cc3CNC(=O)c3ccc(Cl)s3)sc2C1	95%	13 µg/mL (≈ 26.5 µM)	72 µg/mL (≈ 147 µM)	–	–	–	–	–
CC(C)N1CCc2nc(C(=O)Nc3cc(C(=O)O)ccc3CCC(=O)Nc3ccc(Cl)cn3)sc2C1	100%	86 µg/mL (≈ 163 µM)	810 µg/mL (≈ 1530 µM)	0.23	–	–	–	–
O=C(O)c1ccc(CNC(=O)c2ccc(Cl)s2)c(NC(=O)c2nc3c(s2)CN(C(CF)CF)CC3)c1	100%	870 µg/mL (≈ 1570 µM)	120 µg/mL (≈ 216 µM)	0.44	–	–	–	–
COCC(C)N1CCc2nc(C(=O)Nc3cc(C(=O)O)ccc3CNC(=O)c3ccc(Cl)s3)sc2C1 (centres undefined)	100%	1000 µg/mL (≈ 1820 µM)	610 µg/mL (≈ 1110 µM)	0.41	–	–	–	–
CN1CCc2nc(C(=O)Nc3cc(-c4nnn[nH]4)ccc3CNC(=O)c3ccc(Cl)s3)sc2C1	–	470 µg/mL (≈ 913 µM)	320 µg/mL (≈ 621 µM)	–	–	–	–	–
CC(CF)N1CCc2nc(C(=O)Nc3cc(C(=O)O)ccc3CNC(=O)c3ccc(Cl)s3)sc2C1 (centres undefined)	94%	580 µg/mL (≈ 1080 µM)	160 µg/mL (≈ 298 µM)	0.45	–	–	–	–
COC(=O)c1ccc(CNC(=O)c2ccc(Cl)s2)c(NC(=O)c2nc3c(s2)CN(C)CC3)c1	42%	52 µg/mL (≈ 103 µM)	890 µg/mL (≈ 1760 µM)	–	–	–	–	–
CN1CCc2nc(C(=O)Nc3c(CNC(=O)c4ccc(Cl)s4)cccc3C(=O)N(C)C)sc2C1	81%	980 µg/mL (≈ 1890 µM)	900 µg/mL (≈ 1740 µM)	–	–	–	–	–
CN1CCc2nc(C(=O)Nc3cc(C(=O)N(C)C)ccc3CNC(=O)c3ccc(Cl)s3)sc2C1	67%	830 µg/mL (≈ 1600 µM)	> 900 µg/mL	–	–	–	–	–
CC(C)N1CCc2nc(C(=O)Nc3cc(C(=O)O)cc(Cl)c3CCC(=O)Nc3ccc(Cl)cc3)sc2C1	93%	160 µg/mL (≈ 285 µM)	450 µg/mL (≈ 801 µM)	1.61	–	–	–	52%
CC(C)N1CCc2nc(C(=O)Nc3c(CCC(=O)Nc4ccc(Cl)cc4)cccc3C(=O)O)sc2C1	100%	830 µg/mL (≈ 1570 µM)	1000 µg/mL (≈ 1900 µM)	0.66	–	–	–	–
CNC(=O)c1cccc(CNC(=O)c2ccc(Cl)s2)c1NC(=O)c1nc2c(s1)CN(C)CC2	80%	130 µg/mL (≈ 258 µM)	830 µg/mL (≈ 1650 µM)	–	–	–	–	–
CC(C)N1CCc2nc(C(=O)Nc3cc(C(=O)O)ccc3CCC(=O)Nc3ccc(Cl)cn3)sc2C1.Cl	–	–	–	–	98 ng/mL	785 ng·h/mL	9.5 ng/mL	–
CN1CCc2nc(C(=O)Nc3cc(C(=O)O)ccc3CNC(=O)c3ccc(Cl)s3)sc2C1.Cl	–	–	–	–	25.8 ng/mL	247 ng·h/mL	4 ng/mL	–
CC(C)N1CCc2nc(C(=O)Nc3cc(C(=O)O)ccc3CCC(=O)Nc3ccc(F)cc3)sc2C1	94%	140 µg/mL (≈ 274 µM)	980 µg/mL (≈ 1920 µM)	0.27	–	–	–	–
CC(C)N1CCc2nc(C(=O)Nc3cc(C(=O)O)cc(Cl)c3CCC(=O)Nc3ccc(Cl)cc3)sc2C1.Cl	–	–	–	–	67 ng/mL	724 ng·h/mL	17 ng/mL	–
CC(C)N1CCc2nc(C(=O)Nc3cc(C(=O)O)cc(C(F)(F)F)c3CCC(=O)Nc3ccc(Cl)cc3)sc2C1	77%	310 µg/mL (≈ 521 µM)	700 µg/mL (≈ 1180 µM)	1.64	–	–	–	–

SMILES	remaining at 1 µM [1]	solubility at 12 h, 10000 µM [2]	solubility at 12 h, 10000 µM [3]	logD at 0.5 h [4]	Cmax [5]	AUC [6]	concentration at 24 h [7]	bioavailability [8]
CC(C)N1CCc2nc(C(=O)Nc3cc(C(=O)O)ccc3CCC(=O)Nc3ccc(Cl)cc3)sc2C1	100%	720 µg/mL (≈ 1370 µM)	490 µg/mL (≈ 930 µM)	0.82	–	–	–	67%
CN1CCc2nc(C(=O)Nc3cc(C(=O)NS(C)(=O)=O)ccc3CNC(=O)c3ccc(Cl)s3)sc2C1	–	1000 µg/mL (≈ 1760 µM)	990 µg/mL (≈ 1740 µM)	–	–	–	–	–
CN1CCc2nc(C(=O)Nc3ccccc3CNC(=O)c3ccc(Cl)s3)sc2C1	53%	–	–	–	–	–	–	–
CC(C)N1CCc2nc(C(=O)Nc3c(CNC(=O)c4ccc(Cl)s4)cccc3C(=O)O)sc2C1.Cl	–	–	–	–	50.5 ng/mL	221 ng·h/mL	2 ng/mL	–
CC(C)N1CCc2nc(C(=O)Nc3c(CNC(=O)c4ccc(Cl)s4)cccc3C(=O)O)sc2C1	96%	1000 µg/mL (≈ 1930 µM)	1000 µg/mL (≈ 1930 µM)	0.28	–	–	–	–
CN1CCc2nc(C(=O)Nc3c(CNC(=O)c4ccc(Cl)s4)cccc3C(N)=O)sc2C1.Cl	–	–	–	–	109 ng/mL	285 ng·h/mL	–	–
CCOc1cc(C(=O)O)cc(NC(=O)c2nc3c(s2)CN(C(C)C)CC3)c1CCC(=O)Nc1ccc(Cl)cc1	93%	3 µg/mL (≈ 5.25 µM)	370 µg/mL (≈ 648 µM)	1.62	–	–	–	–
O=C(NCc1cccc(C(=O)O)c1NC(=O)c1nc2c(s1)COCC2)c1ccc(Cl)s1	57%	930 µg/mL (≈ 1950 µM)	2 µg/mL (≈ 4.18 µM)	-0.12	–	–	–	–
CN1CCc2nc(C(=O)Nc3cc(C(=O)O)ccc3CCC(=O)Nc3ccc(Cl)cn3)sc2C1	92%	210 µg/mL (≈ 420 µM)	250 µg/mL (≈ 500 µM)	-0.28	–	–	–	–
COc1cc(C(=O)O)cc(NC(=O)c2nc3c(s2)CN(C(C)C)CC3)c1CCC(=O)Nc1ccc(Cl)cc1	87%	39 µg/mL (≈ 70 µM)	810 µg/mL (≈ 1450 µM)	1.15	–	–	–	–
CN1CCc2nc(C(=O)Nc3cc(C(=O)O)ccc3CCC(=O)Nc3ccc(Cl)cc3)sc2C1	95%	24 µg/mL (≈ 48.1 µM)	430 µg/mL (≈ 862 µM)	0.27	–	–	–	–
CC(C)Oc1cc(C(=O)O)cc(NC(=O)c2nc3c(s2)CN(C(C)C)CC3)c1CCC(=O)Nc1ccc(Cl)cc1	86%	130 µg/mL (≈ 222 µM)	320 µg/mL (≈ 547 µM)	1.91	–	–	–	–
O=C(O)c1ccc(CNC(=O)c2ccc(Cl)s2)c(NC(=O)c2nc3c(s2)COCC3)c1	82%	950 µg/mL (≈ 1990 µM)	2 µg/mL (≈ 4.18 µM)	0.02	–	–	–	–
CC(C)N1CCc2nc(C(=O)Nc3cc(C(=O)O)cc(F)c3CCC(=O)Nc3ccc(Cl)cc3)sc2C1	100%	11 µg/mL (≈ 20.2 µM)	970 µg/mL (≈ 1780 µM)	1.1	–	–	–	–
CC(C)N1CCc2nc(C(=O)Nc3cc(C(=O)O)ccc3CCC(=O)Nc3ccc(Cl)cc3)sc2C1.Cl	–	–	–	–	87 ng/mL	1370 ng·h/mL	26 ng/mL	–
CC(C)N1CCc2nc(C(=O)Nc3cc(C(=O)O)cc(F)c3CCC(=O)Nc3ccc(Cl)cc3)sc2C1.Cl	–	–	–	–	32 ng/mL	448 ng·h/mL	6.1 ng/mL	–
CN1CCc2nc(C(=O)Nc3c(CNC(=O)c4ccc(Cl)s4)cccc3C(N)=O)sc2C1	94%	710 µg/mL (≈ 1450 µM)	740 µg/mL (≈ 1510 µM)	–	–	–	–	–
CN1CCc2nc(C(=O)Nc3cc(C(N)=O)ccc3CNC(=O)c3ccc(Cl)s3)sc2C1	77%	< 2.4 µg/mL	30 µg/mL (≈ 61.2 µM)	–	–	–	–	–
CC(C)N1CCc2nc(C(=O)Nc3cc(C(=O)O)ccc3CNC(=O)c3ccc(Cl)s3)sc2C1	96%	41 µg/mL (≈ 79 µM)	49 µg/mL (≈ 94.4 µM)	0.57	–	–	–	51%
CN1CCc2nc(C(=O)Nc3c(CNC(=O)c4ccc(Cl)s4)cccc3C(=O)O)sc2C1	–	> 800 µg/mL	710 µg/mL (≈ 1450 µM)	-0.38	–	–	–	–
CN1CCc2nc(C(=O)Nc3ccccc3CNC(=O)c3ccc(Cl)s3)sc2C1.Cl	–	–	–	–	95.9 ng/mL	346 ng·h/mL	0.6 ng/mL	–
